# Data as given in ChEMBL document CHEMBL3739392, “Development of highly potent phosphodiesterase 10A (PDE10A) inhibitors: Synthesis and in vitro evaluation of 1,8-dipyridinyl- and 1-pyridinyl-substituted imidazo[1,5-a]quinoxalines” (Eur J Med Chem, 2016).
# Key:
# [1] = target: Dual specificity calcium/calmodulin-dependent 3',5'-cyclic nucleotide phosphodiesterase 1B (Homo sapiens, UniProt Q01064); assay: Inhibition of human PDE1B using [3H]cAMP as substrate after 30 mins by scintillation proximity assay
# Dual specificity calcium/calmodulin-dependent 3',5'-cyclic nucleotide phosphodiesterase 1B, sequence (Q01064 whole entry): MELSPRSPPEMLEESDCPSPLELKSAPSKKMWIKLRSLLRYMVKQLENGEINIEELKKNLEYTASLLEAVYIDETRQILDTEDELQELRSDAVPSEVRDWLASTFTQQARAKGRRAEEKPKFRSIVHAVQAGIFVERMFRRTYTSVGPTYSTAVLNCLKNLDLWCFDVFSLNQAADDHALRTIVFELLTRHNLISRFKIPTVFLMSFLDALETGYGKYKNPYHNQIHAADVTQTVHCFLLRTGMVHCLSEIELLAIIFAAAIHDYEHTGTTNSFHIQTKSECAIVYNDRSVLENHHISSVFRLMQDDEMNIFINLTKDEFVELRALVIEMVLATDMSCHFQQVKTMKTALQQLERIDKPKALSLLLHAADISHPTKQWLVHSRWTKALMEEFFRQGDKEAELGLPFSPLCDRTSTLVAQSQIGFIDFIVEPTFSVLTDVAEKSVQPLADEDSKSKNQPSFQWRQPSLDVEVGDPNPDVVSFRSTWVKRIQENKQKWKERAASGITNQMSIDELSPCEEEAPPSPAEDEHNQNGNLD
# [2] = target: cAMP and cAMP-inhibited cGMP 3',5'-cyclic phosphodiesterase 10A (Homo sapiens, UniProt Q9Y233); assay: Inhibition of human recombinant PDE10A1 expressed in baculovirus infected insect SF21 cells using [3H]cAMP as substrate after 30 mins by scintillation proximity assay
# Method in brief: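 Cytosolic PDE10A1 from Sf21 lysate (sonication in Tris-HCl/EDTA/sucrose pH 7.4, 48000 g supernatant, stored -70°C). Assay in 50 mM Tris-HCl/5 mM MgCl2 with 0.1 µM [3H]cAMP, started by substrate, 37°C for 30 min; stopped with Ysi-SPA beads, settled 1 h, scintillation counting. Enzyme amount optimized per preparation; no-enzyme blank for non-specific activity; IC50 by two-parameter Hill model.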
# [3] = Inhibition of bovine PDE6 using [3H]cAMP as substrate after 30 mins by scintillation proximity assay; parameters: species or system Bos taurus
# Homo sapiens = organism: Homo sapiens; assay: Selectivity factor, ratio of IC50 for human recombinant PDE2A to IC50 for human recombinant PDE10A1
# [4] = target: cGMP-inhibited 3',5'-cyclic phosphodiesterase 3A (Homo sapiens, UniProt Q14432); assay: Inhibition of human PDE3A using [3H]cAMP as substrate after 30 mins by scintillation proximity assay
# [5] = target: High affinity cAMP-specific and IBMX-insensitive 3',5'-cyclic phosphodiesterase 8A (Homo sapiens, UniProt O60658); assay: Inhibition of human PDE8A using [3H]cAMP as substrate after 30 mins by scintillation proximity assay
# High affinity cAMP-specific and IBMX-insensitive 3',5'-cyclic phosphodiesterase 8A, sequence (O60658 whole entry): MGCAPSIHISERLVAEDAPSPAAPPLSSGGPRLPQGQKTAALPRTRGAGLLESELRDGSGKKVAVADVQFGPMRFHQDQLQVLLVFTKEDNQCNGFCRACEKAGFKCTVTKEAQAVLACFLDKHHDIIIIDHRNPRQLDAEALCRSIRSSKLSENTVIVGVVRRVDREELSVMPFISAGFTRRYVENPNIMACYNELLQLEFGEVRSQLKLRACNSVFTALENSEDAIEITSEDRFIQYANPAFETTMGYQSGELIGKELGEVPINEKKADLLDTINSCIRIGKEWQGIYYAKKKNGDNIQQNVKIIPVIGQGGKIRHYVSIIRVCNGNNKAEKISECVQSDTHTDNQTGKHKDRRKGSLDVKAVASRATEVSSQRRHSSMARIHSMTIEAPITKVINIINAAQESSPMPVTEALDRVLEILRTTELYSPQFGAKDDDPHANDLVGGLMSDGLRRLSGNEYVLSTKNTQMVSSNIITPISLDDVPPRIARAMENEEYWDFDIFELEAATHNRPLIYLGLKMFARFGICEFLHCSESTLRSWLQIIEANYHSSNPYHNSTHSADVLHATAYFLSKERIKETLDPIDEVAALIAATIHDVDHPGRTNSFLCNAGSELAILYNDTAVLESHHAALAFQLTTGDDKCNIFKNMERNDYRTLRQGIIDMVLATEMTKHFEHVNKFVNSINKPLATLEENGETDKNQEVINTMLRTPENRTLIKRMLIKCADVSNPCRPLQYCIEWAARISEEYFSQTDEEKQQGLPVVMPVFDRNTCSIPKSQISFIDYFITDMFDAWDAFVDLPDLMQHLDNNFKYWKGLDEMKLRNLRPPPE
# [6] = target: Dual 3',5'-cyclic-AMP and -GMP phosphodiesterase 11A (Homo sapiens, UniProt Q9HCR9); assay: Inhibition of human PDE11A using [3H]cAMP as substrate after 30 mins by scintillation proximity assay
# Dual 3',5'-cyclic-AMP and -GMP phosphodiesterase 11A, sequence (Q9HCR9 whole entry): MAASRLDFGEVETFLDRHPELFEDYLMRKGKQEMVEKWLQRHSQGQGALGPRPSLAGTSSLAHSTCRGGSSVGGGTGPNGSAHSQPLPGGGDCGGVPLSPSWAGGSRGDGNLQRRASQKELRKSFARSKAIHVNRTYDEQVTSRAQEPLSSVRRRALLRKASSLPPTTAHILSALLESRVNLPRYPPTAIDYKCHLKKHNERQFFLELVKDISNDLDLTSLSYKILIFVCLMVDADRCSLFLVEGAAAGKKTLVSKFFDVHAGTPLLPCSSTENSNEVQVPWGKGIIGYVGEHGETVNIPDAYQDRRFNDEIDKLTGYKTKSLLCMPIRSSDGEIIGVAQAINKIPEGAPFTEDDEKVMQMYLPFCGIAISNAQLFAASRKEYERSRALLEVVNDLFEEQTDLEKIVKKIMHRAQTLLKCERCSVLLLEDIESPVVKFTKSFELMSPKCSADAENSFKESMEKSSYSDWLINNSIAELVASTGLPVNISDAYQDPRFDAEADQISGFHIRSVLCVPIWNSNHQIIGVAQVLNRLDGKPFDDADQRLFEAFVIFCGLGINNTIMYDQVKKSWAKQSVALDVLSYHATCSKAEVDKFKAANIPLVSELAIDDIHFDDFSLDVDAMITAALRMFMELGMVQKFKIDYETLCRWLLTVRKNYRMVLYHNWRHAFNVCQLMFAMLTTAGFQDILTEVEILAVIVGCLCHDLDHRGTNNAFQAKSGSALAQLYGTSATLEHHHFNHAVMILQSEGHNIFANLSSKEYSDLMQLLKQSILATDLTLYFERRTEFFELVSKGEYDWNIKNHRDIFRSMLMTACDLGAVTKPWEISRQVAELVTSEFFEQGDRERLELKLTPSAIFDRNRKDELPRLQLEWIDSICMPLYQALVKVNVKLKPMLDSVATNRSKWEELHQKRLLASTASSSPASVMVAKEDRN
# [7] = target: cGMP-dependent 3',5'-cyclic phosphodiesterase (Homo sapiens, UniProt O00408); assay: Inhibition of cGMP activated human recombinant PDE2A using [3H]cAMP as substrate after 30 mins by scintillation proximity assay
# Method in brief: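 PDE2A (NM002599) activated with 1 µM cGMP; substrate 0.5 µM [3H]cAMP; scintillation proximity read-out at varied inhibitor concentrations with fixed enzyme amount; IC50 from two-parameter Hill model.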
# [8] = target: High affinity cGMP-specific 3',5'-cyclic phosphodiesterase 9A (Homo sapiens, UniProt O76083); assay: Inhibition of human PDE9A using [3H]cAMP as substrate after 30 mins by scintillation proximity assay
# High affinity cGMP-specific 3',5'-cyclic phosphodiesterase 9A, sequence (O76083 whole entry): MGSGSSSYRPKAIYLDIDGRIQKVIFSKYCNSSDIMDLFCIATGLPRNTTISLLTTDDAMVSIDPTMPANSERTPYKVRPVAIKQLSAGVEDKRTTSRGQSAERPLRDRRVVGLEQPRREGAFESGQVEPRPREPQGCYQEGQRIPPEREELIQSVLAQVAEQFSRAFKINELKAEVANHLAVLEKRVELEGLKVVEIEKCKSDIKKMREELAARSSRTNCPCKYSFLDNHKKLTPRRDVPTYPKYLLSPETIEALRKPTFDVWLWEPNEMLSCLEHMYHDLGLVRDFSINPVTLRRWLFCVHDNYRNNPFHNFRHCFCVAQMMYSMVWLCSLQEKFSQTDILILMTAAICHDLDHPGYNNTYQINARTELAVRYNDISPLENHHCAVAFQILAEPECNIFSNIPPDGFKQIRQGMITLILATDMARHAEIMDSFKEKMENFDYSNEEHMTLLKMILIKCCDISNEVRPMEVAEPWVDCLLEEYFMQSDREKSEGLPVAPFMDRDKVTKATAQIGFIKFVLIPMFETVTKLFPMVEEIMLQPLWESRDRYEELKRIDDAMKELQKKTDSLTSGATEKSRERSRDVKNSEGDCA
# [9] = target: cGMP-specific 3',5'-cyclic phosphodiesterase (Homo sapiens, UniProt O76074); assay: Inhibition of human PDE5A using [3H]cAMP as substrate after 30 mins by scintillation proximity assay
# [10] = target: 3',5'-cyclic-AMP phosphodiesterase 7B (Homo sapiens, UniProt Q9NP56); assay: Inhibition of human PDE7B using [3H]cAMP as substrate after 30 mins by scintillation proximity assay
# 3',5'-cyclic-AMP phosphodiesterase 7B, sequence (Q9NP56 whole entry): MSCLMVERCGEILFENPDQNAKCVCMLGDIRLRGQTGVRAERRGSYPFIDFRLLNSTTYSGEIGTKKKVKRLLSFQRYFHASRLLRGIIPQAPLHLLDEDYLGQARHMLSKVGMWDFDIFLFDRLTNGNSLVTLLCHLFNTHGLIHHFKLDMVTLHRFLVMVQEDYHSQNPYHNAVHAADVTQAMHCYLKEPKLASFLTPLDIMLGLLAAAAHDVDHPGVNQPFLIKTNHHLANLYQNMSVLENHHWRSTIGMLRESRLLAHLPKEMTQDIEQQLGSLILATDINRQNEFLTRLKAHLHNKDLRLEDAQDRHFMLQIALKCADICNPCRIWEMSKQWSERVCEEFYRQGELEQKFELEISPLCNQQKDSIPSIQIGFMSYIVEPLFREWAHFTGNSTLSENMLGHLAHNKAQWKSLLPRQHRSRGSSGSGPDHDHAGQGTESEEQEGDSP
# [11] = target: 3',5'-cyclic-AMP phosphodiesterase 4A (Homo sapiens, UniProt P27815); assay: Inhibition of human PDE4A using [3H]cAMP as substrate after 30 mins by scintillation proximity assay
# 3',5'-cyclic-AMP phosphodiesterase 4A, sequence (P27815 whole entry): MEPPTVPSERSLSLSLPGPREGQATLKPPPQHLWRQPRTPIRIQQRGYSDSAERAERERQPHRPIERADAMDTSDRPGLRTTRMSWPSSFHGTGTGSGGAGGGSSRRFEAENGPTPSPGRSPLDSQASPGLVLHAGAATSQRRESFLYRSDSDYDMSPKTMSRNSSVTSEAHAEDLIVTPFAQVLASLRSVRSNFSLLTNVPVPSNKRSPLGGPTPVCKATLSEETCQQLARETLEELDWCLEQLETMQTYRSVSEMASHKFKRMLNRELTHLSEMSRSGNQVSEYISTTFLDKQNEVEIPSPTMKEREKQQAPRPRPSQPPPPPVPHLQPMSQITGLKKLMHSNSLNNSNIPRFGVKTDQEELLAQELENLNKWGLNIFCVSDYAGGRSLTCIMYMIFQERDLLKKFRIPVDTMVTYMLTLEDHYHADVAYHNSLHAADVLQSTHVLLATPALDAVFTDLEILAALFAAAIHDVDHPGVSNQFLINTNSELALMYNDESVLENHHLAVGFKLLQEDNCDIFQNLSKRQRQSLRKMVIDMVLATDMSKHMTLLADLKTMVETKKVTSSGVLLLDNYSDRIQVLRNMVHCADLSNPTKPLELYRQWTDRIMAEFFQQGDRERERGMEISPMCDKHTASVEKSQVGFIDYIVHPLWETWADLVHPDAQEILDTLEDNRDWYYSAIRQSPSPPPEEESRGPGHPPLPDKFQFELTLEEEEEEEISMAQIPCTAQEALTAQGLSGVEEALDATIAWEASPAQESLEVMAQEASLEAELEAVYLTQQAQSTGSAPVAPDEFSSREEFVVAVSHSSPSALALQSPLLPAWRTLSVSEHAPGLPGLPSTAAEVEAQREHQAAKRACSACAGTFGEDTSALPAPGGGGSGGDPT
IC50 [1] [nM],IC50 [2] [nM],IC50 [3] [nM],Ratio IC50 (Homo sapiens),IC50 [4] [nM],IC50 [5] [nM],IC50 [6] [nM],IC50 [7] [nM],IC50 [8] [nM],IC50 [9] [nM],IC50 [10] [nM],IC50 [11] [nM],Structure (SMILES)
> 1000,0.12,432,199,> 1000,> 1000,494,23.9,> 1000,606,> 1000,> 1000,COc1cc(Br)cc2c1nc(C)c1c(C)nc(-c3cccnc3F)n12
,20.4,,> 49,,,,> 1000,,,,,COc1cc(C#N)cc2c1nc(C)c1c(C)nc(-c3ccc(F)nc3)n12
,0.46,,102,,,,46.8,,,,,COc1cc(-c2cccnc2)cc2c1nc(C)c1c(C)nc(-c3ccnc(F)c3)n12
,1.57,,306,,,,481,,,,,COc1cc(-c2ccnc(F)c2)cc2c1nc(C)c1c(C)nc(-c3ccnc(F)c3)n12
> 1000,0.037,177,94,> 1000,> 1000,457,3.49,> 1000,91.6,> 1000,< 1000,COc1cc(-c2cccnc2)cc2c1nc(C)c1c(C)nc(-c3cccnc3F)n12
,3.18,,> 312,,,,> 1000,,,,,COc1cc(Br)cc2c1nc(C)c1c(C)nc(-c3ccnc(F)c3)n12
> 1000,0.41,> 1000,160,> 1000,> 1000,> 1000,65.7,> 1000,201,> 1000,841,COc1cc(-c2ccc(F)nc2)cc2c1nc(C)c1c(C)nc(-c3ccncc3)n12
> 1000,0.99,585,164,> 1000,> 1000,413,162,> 1000,195,< 1000,> 1000,COc1cc(-c2ccncc2)cc2c1nc(C)c1c(C)nc(-c3ccc(F)nc3)n12
> 1000,0.33,631,88,> 1000,> 1000,286,29.2,> 1000,279,> 1000,> 1000,COc1cc(-c2ccc(F)nc2)cc2c1nc(C)c1c(C)nc(-c3cccnc3)n12
> 1000,2.95,> 1000,> 339,> 1000,> 1000,> 1000,> 1000,> 1000,> 1000,> 1000,> 1000,COc1cc(Br)cc2c1nc(C)c1c(C)nc(-c3ccc(F)nc3)n12
> 1000,0.11,425,99,> 1000,> 1000,286,10.9,> 1000,232,> 1000,1000,COc1cc(-c2cccnc2)cc2c1nc(C)c1c(C)nc(-c3cccnc3)n12
,26.3,,> 38,,,,> 1000,,,,,COc1cc(-c2ccc(F)nc2)cc2c1nc(C)c1c(C)ncn12
> 1000,0.87,559,90,> 1000,> 1000,395,78.6,> 1000,228,> 1000,> 1000,COc1cc(-c2cccnc2)cc2c1nc(C)c1c(C)nc(-c3ccc(F)nc3)n12
,10.3,,> 97,,,,> 1000,,,,,COc1cc(-c2ccc(F)nc2)cc2c1nc(C)c1c(C)nc(Br)n12
,0.048,,43,,,,2.06,,,,,COc1cc(-c2cccnc2F)cc2c1nc(C)c1c(C)nc(-c3cccnc3F)n12
> 1000,3.3,> 1000,120,> 1000,> 1000,> 1000,395,> 1000,> 1000,> 1000,> 1000,COc1cc(-c2ccc(F)nc2)cc2c1nc(C)c1c(C)nc(-c3ccc(F)nc3)n12
,16,,,,,,,,,,,COc1cc2ncnc(N3CC[C@@H](Oc4cnc5ccccc5n4)C3)c2cc1OC
,1.69,,58,,,,98.6,,,,,COc1cc(C#N)cc2c1nc(C)c1c(C)nc(-c3cccnc3F)n12
